Reference: ChEMBL document CHEMBL4052722, “Virtual screening, synthesis and biological evaluation of DNA intercalating antiviral agents” (Bioorg Med Chem Lett, 2017)
Activity calls are given as the source filed them. The calls are words filed in the database; no cut-off is given here.

Legend:
[1] = test system: Vesicular stomatitis virus; experiment: Antiviral activity against Vesicular stomatitis virus at 0.2 to 620 uM after 24 hrs post infection relative to control; type: functional
[2] = Cytotoxicity against African green monkey CV1 cells assessed as cell viability at 0.1 to 100 uM preincubated for 4 hrs measured after 24 hrs by MTT assay relative to control; type: cell-based, CV-1; settings: chlorocebus aethiops, read-out: Activity
In short: (§1)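 CV-1 cells were exposed to test samples at 0.1, 10 and 100 μM. Viability was read by MTT assay.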

[3] = Cytotoxicity against African green monkey CV1 cells assessed as viable cells at 1 uM after 110 hrs by real-time cell analysis relative to control; type: cell-based, CV-1; settings: chlorocebus aethiops, read-out: Activity
In short: (§2)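 CV-1 cell viability was monitored in real time on an xCelligence Real-Time Cell Analyzer. This ran in parallel with the plaque-forming assay, in which cells were pre-incubated with the compounds for 4 h before infection.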

[4] = test system: L929; experiment: Induction of IFN-alpha activity in mouse L929 cells infected with Encephalomyocarditis virus at 10 uM preincubated with cells for overnight followed by viral infection by optical microscopic analysis; type: functional, cell-based
[5] = Cytotoxicity against African green monkey CV1 cells assessed as reduction in cell viability preincubated for 4 hrs measured after 24 hrs by MTT assay relative to control; type: cell-based, CV-1; settings: chlorocebus aethiops; in short: as §1
[6] = Cytotoxicity against African green monkey CV1 cells assessed as viable cells at 50 uM after 110 hrs by real-time cell analysis relative to control; type: cell-based, CV-1; settings: chlorocebus aethiops, read-out: Activity; in short: as §2
[7] = species on record: Bos taurus; experiment: Displacement of ethidium bromide from calf thymus DNA by fluorescence binding assay
[8] = Cytotoxicity against African green monkey CV1 cells assessed as viable cells at 10 uM after 110 hrs by real-time cell analysis relative to control; type: cell-based, CV-1; settings: chlorocebus aethiops, read-out: Activity; in short: as §2
[9] = Selectivity index, ratio of CC50 for African green monkey CV1 cells to IC50 for Vaccinia virus LIVP harboring GFP infected in African green monkey CV1 cells; type: toxicity; settings: read-out: Ratio CC50/IC50
[10] = Cytotoxicity against African green monkey CV1 cells assessed as viable cells at 5 uM after 110 hrs by real-time cell analysis relative to control; type: cell-based, CV-1; settings: chlorocebus aethiops, read-out: Activity; in short: as §2
[11] = Cytotoxicity against African green monkey CV1 cells assessed as viable cells at 30 uM after 110 hrs by real-time cells analysis relative to control; type: cell-based, CV-1; settings: chlorocebus aethiops, read-out: Activity; in short: as §2

## CN(C)CCCNC(=O)Cn1c2ccccc2c2nc3ccccc3nc21
[1]
  Activity: 50%
[2]
  viability at 24 h, up to 100 µM: 84%
[3]
  viability at 110 h, 1 µM: 104%
[4]
  Activity: inactive
[5]
  CC50 at 24 h: 100 to 500 µM
[6]
  viability at 110 h, 50 µM: 90%
[7]
  log Ka: 5.2
[8]
  viability at 110 h, 10 µM: 131%
[9]
  selectivity ratio: 50

## CCN(CC)CCCNCCn1c2ccccc2c2nc3ccccc3nc21
[1]
  Activity: 53%
[2]
  viability at 24 h, up to 100 µM: 74%
[3]
  viability at 110 h, 1 µM: 97.1%
[5]
  CC50 at 24 h: 30 to 50 µM
[6]
  viability at 110 h, 50 µM: 17.2%
[10]
  viability at 110 h, 5 µM: 125%
[7]
  log Ka: 6.87
[8]
  viability at 110 h, 10 µM: 125%

## c1ccc2nc3c(nc2c1)c1ccccc1n3CCNCCCN1CCOCC1
[1]
  Activity: 52%
[2]
  viability at 24 h, up to 100 µM: 79%
[3]
  viability at 110 h, 1 µM: 107%
[4]
  Activity: inactive
[5]
  CC50 at 24 h: 50 to 81 µM
[7]
  log Ka: 6.72
[8]
  viability at 110 h, 10 µM: 110%
[9]
  selectivity ratio: 4
[11]
  viability at 110 h, 30 µM: 75%

## CN(C)CCCNCCn1c2ccccc2c2nc3ccccc3nc21
[1]
  Activity: 69%
[2]
  viability at 24 h, up to 100 µM: 88%
[3]
  viability at 110 h, 1 µM: 114%
[4]
  Activity: inactive
[5]
  CC50 at 24 h: 50 to 92 µM
[7]
  log Ka: 6.76
[8]
  viability at 110 h, 10 µM: 110%
[9]
  selectivity ratio: 4
[11]
  viability at 110 h, 30 µM: 75%

## COc1ccc2c(c1)c1nc3ccccc3nc1n2CCN1CCCCC1
[2]
  viability at 24 h, up to 100 µM: 79%
[3]
  viability at 110 h, 1 µM: 108%
[4]
  Activity: inactive
[5]
  CC50 at 24 h: 100 to 170 µM
[6]
  viability at 110 h, 50 µM: 75.6%
[8]
  viability at 110 h, 10 µM: 96.9%
[9]
  selectivity ratio: 34
